Experimental data as given in paper PMC3744939 (ChemMedChem, 2012).
Where a name gives a salt, the structure may show the parent alone. Read-outs that look alike come from different tables or passages of the source.

What was measured:
[1] = molecular target: T1, recombinant T. b. brucei CTPS (Trypanosoma brucei brucei, UniProt Q4GZ95); experiment: CTPS enzyme assay; assay type: biochemical
T1 sequence (Q4GZ95 1-589): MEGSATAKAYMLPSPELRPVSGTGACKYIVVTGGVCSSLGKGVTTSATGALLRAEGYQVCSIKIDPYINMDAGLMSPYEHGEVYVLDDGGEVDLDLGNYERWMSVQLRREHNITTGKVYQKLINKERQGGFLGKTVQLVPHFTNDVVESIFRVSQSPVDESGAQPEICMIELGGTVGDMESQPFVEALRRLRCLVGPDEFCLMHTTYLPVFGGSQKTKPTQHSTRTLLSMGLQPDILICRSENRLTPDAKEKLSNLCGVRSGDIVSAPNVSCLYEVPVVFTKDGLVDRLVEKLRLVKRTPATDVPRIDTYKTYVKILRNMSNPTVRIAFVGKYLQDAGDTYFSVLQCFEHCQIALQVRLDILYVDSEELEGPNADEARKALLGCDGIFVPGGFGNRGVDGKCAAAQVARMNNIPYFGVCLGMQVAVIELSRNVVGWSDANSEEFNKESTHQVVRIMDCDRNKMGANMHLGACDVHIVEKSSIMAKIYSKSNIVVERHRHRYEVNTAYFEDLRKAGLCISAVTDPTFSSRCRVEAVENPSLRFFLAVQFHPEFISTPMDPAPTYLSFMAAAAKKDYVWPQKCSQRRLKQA
How it was run: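 Recombinant T. b. brucei CTPS measured by coupled spectrophotometric assay with pyruvate kinase/lactate dehydrogenase. Enzyme pre-incubated with varied test-compound concentrations at room temperature, then added to reaction mix; A341 decrease monitored; IC50.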

HeLa cells [2] = experiment: In vitro toxicity assay for HeLa mammalian cells; assay type: cell-based, human; conditions: read-out: HeLa EC50
How it was run: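 Alamar Blue assay on HeLa cells grown in DMEM with 10% FCS and 2 mM L-glutamine. Cells plated at 3 × 10^5 cells mL−1 and exposed to serially diluted test compound for 16 h before Alamar Blue addition. Fluorescence read at ex 544/em 590 nm; EC50 derived from the dose-response.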

[3] = tested on: bloodstream form T. b. brucei (strain 427); experiment: In vitro toxicity assay for T. b. brucei; assay type: cell-based; conditions: for EC50: read-out: T. b. brucei EC50, strain 427, 48 h + 24 h Alamar Blue
[4] = molecular target: T1, recombinant T. b. brucei CTPS; conditions: 3-Br versus 3-Cl (Acivicin); cited from earlier work
[5] = tested on: bloodstream form T. b. brucei (strain 427); conditions: 3-Br versus 3-Cl (Acivicin); cited from earlier work
HeLa cells [6] = conditions: 3-Br versus 3-Cl (Acivicin); cited from earlier work
[7] = 16 hours incubation before Alamar Blue

Structure (SMILES)	IC50 [1]	EC50 (HeLa cells [2]; Homo sapiens, HeLa, 16 h)	S.I. selectivity index (EC50 HeLa/EC50 T. b. brucei) [3]	other results
COC(=O)[C@@H](N)[C@@H]1CC(Br)=NO1 [1-COOMe]				EC50 [3]: 2.1 ± 0.5 µM; EC50 (HeLa cells [2]; [7]): 12.5 ± 1.6 µM
N[C@H](C(=O)O)[C@@H]1CC(Cl)=NO1 [Acivicin, reference compound]		16.3 µM	36	
COC(=O)[C@@H](N)[C@@H]1CC(Cl)=NO1 [Acivicin-COOMe]				EC50 [3]: 22.4 ± 1.3 µM; EC50 (HeLa cells [2]; [7]): 41.9 ± 3.1 µM
N[C@H](C(=O)O)[C@@H]1CC(Br)=NO1 [Compound 1, Br-Acivicin]				times more potent than Acivicin as a CTPS inhibitor ([1]; relative to Acivicin): 3; EC50 [3]: 0.038 ± 0.013 µM; times more efficacious than Acivicin as an anti-trypanosomal agent ([3]; relative to Acivicin): 12; increase of the inhibitory potency against CTPS [4]: three fold; EC50 (HeLa cells [2]; [7]): 15.1 ± 1.2 µM; increase in the in vitro anti-trypanosomal activity [5]: twelve-fold; toxicity against mammalian cells (HeLa cells [6]): unaffected
COC1=NO[C@H]([C@H](N)C(=O)O)C1 [Compound 2, (S)-2-amino-2-((S)-3-methoxy-4,5-dihydroisoxazol-5-yl)acetic acid]	> 500 µM	> 500 µM	>5	
CN(C)C1=NO[C@H]([C@H](N)C(=O)O)C1 [Compound 3, (S)-2-amino-2-((S)-3-(dimethylamino)-4,5-dihydroisoxazol-5-yl)acetic acid]	> 500 µM	> 500 µM	>5	inhibitory activity against CTPS, in words [1]: complete loss of the inhibitory potency
O=C(O)CC1CC(Br)=NO1 (centres unmarked) [Compound 4, 2-(3-bromo-4,5-dihydroisoxazol-5-yl)acetic acid]	> 500 µM	> 500 µM	>5	inhibitory activity against CTPS, in words [1]: inactive
CC(C)(C)OC(=O)N[C@H](C(=O)O)[C@@H]1CC(Br)=NO1 [Compound 5]				CTPS inhibitory potency relative to Br-Acivicin ([1]; relative to Br-Acivicin): twice more potent; EC50 [3]: 3.4 ± 0.4 µM; EC50 (HeLa cells [2]; [7]): 4.6 ± 0.5 µM
O=C(N[C@H](C(=O)O)[C@@H]1CC(Br)=NO1)OCc1ccccc1 [Compound 6, (S)-(benzyloxycarbonylamino)-2-((S)-3-bromo-4,5-dihydro-isoxazol-5-yl)acetic acid]	1.74 ± 0.4 µM	410 ± 39 µM		times weaker than Acivicin as a CTPS inhibitor ([1]; relative to Acivicin): 5; times weaker than Br-Acivicin as a CTPS inhibitor ([1]; relative to Br-Acivicin): 17

Continued, in another order:

IC50 [1]	Structure (SMILES)	EC50 (HeLa cells [2]; Homo sapiens, HeLa, 16 h)	S.I. selectivity index (EC50 HeLa/EC50 T. b. brucei) [3]	other results
> 500 µM	N[C@H](C(=O)O)[C@H]1CC(Cl)=NN1Cc1ccccc1 (relative stereo) [Compound 7a, (S*)-2-amino-2-((R*)-1-benzyl-3-chloro-4,5-dihydro-1H-pyrazol-5-yl)acetic acid hydrochloride]	> 500 µM		
> 500 µM	N[C@H](C(=O)O)[C@@H]1CC(Cl)=NN1Cc1ccccc1 (relative stereo) [Compound 7b, (S*)-2-amino-2-((S*)-1-benzyl-3-chloro-4,5-dihydro-1H-pyrazol-5-yl)acetic acid hydrochloride]	> 500 µM		
0.1 ± 0.004 µM	CCN1N=C(Cl)C[C@@H]1[C@H](N)C(=O)O.Cl (relative stereo) [Compound 8a, (S*)-2-amino-2-((R*)-3-chloro-1-ethyl-4,5-dihydro-1H-pyrazol-5-yl)acetic acid hydrochloride]	> 500 µM	>5	inhibitory activity against CTPS, in words [1]: sub-micromolar inhibition; times more potent than Acivicin as a CTPS inhibitor ([1]; relative to Acivicin): about three times more potent; increase of trypanocidal activity upon conversion into the methyl ester (times) ([3]; methyl ester versus free amino acid): about 9
> 500 µM	CCN1N=C(Cl)C[C@H]1[C@H](N)C(=O)O (relative stereo) [Compound 8b, (S*)-2-amino-2-((S*)-3-chloro-1-ethyl-4,5-dihydro-1H-pyrazol-5-yl)acetic acid hydrochloride]	> 500 µM		
0.125 ± 0.002 µM	Cl.NCCN1N=C(Cl)CC1C(N)C(=O)O (centres unmarked) [9a,b, 2-amino-2-(1-(2-aminoethyl)-3-chloro-4,5-dihydro-1H-pyrazol-5-yl)acetic acid monohydrochloride]	> 500 µM		inhibitory activity against CTPS, in words [1]: sub-micromolar inhibition; times more potent than Acivicin as a CTPS inhibitor ([1]; relative to Acivicin): about three times more potent
